Measured values collected from several papers.
Compare with care: the assays were run in different laboratories.
Target: Casein kinase I isoform gamma-1 (CSNK1G1, Homo sapiens, UniProt Q9HCP0)

| SMILES | effect on | mode | method | tested at | endpoint | value |
| --- | --- | --- | --- | --- | --- | --- |
| CC(C)(C)c1cc(C=C(C#N)C#N)cc(Br)c1O | enzyme activity | inhibitor |  | 0.5 µM | remaining activity | 106% |
| Cn1cc(-c2cc(F)cc(N3CCn4c(cc5c4CCCC5)C3=O)c2CO)cc(Nc2ccc(N3CCN(C4COC4)CC3)cn2)c1=O | enzyme activity | inhibitor |  | 0.1 µM | inhibition | 1% |
| Cn1cncc1[C@@](O)(COc1ccc(C#N)cc1-c1ccc(OC(F)(F)F)cc1)c1ccc(C#N)cc1 | cell-free assay |  | competition with immobilised ligand | 1 µM | remaining binding | 91% |
| C#Cc1n[nH]c2c(-c3cn(C(C)c4ccccn4)c(=O)[nH]c3=O)cc(F)cc12 (stereo not drawn) | enzyme activity | inhibitor |  | 1 µM | inhibition | 5.4% |
| Cn1cc(-c2cccc(N3CCc4c(sc5c4CC(C)(C)C5)C3=O)c2CO)cc(Nc2ccncn2)c1=O | enzyme activity | inhibitor |  | 1 µM | inhibition | 5% |
| Cc1nn(C)cc1-c1nc2c(N3CCN(Cc4ccc(Cl)cc4)CC3)c(Cl)cnc2[nH]1 | binding |  | competition with immobilised ligand | 1 µM | remaining binding | 100% |
| C#Cc1n[nH]c2c(-c3cn([C@@H](C)c4ccccc4)c(=O)[nH]c3=O)cc(F)cc12 | enzyme activity | inhibitor |  | 0.1 µM | inhibition | 6.6% |
| N#CC1(c2ccccn2)CCN(Cc2cc(C(=O)O)c(=O)n3ccccc23)CC1 | cell-free assay |  | competition with immobilised ligand | 1 µM | remaining binding | 100% |
| Nc1ncc(-c2nc(N3CCOCC3)nc(N3CCOCC3)n2)c(C(F)F)n1 | binding |  | competition with immobilised ligand | 10 µM | remaining binding | 79% |
| O=c1[nH]c2ccccc2n1C1CCN(Cc2ccc(-c3[nH]c4cc5ncnc5cc4nc3-c3ccccc3)cc2)CC1 | cell-free assay |  |  | 0.5 µM | remaining signal | 99.3% |
| COc1cc(Nc2ncc(F)c(Nc3ccc4c(n3)NC(=O)C(C)(C)O4)n2)cc(OC)c1OC | binding |  | competition with immobilised ligand | 10 µM | inhibition | 0% |
| COc1ncccc1-c1cnn2ccc(N3CCN(C(=O)OC(C)C)CC3)nc12 | binding |  | competition with immobilised ligand | 1 µM | remaining binding | 77% |
